Experimental data taken from ChEMBL document CHEMBL1938380, “Indole RSK inhibitors. Part 1: discovery and initial SAR” (Bioorg Med Chem Lett, 2012).

What was measured:
[1] = target: T1, Ribosomal protein S6 kinase alpha-3 (Homo sapiens, UniProt P51812); experiment: Inhibition of RSK2-mediated CREB phosphorylation in HeLa cells expressing luciferase reporter gene; assay type: cell-based
[2] = target: T1, Ribosomal protein S6 kinase alpha-3; experiment: Inhibition of RSK2 phosphorylation by luminescence assay
Method in brief: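 Soluble RSK2 enzyme; its phosphorylation activity was read out in a luminescent kinase assay format adapted from a published method.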

T1 sequence (P51812 whole entry): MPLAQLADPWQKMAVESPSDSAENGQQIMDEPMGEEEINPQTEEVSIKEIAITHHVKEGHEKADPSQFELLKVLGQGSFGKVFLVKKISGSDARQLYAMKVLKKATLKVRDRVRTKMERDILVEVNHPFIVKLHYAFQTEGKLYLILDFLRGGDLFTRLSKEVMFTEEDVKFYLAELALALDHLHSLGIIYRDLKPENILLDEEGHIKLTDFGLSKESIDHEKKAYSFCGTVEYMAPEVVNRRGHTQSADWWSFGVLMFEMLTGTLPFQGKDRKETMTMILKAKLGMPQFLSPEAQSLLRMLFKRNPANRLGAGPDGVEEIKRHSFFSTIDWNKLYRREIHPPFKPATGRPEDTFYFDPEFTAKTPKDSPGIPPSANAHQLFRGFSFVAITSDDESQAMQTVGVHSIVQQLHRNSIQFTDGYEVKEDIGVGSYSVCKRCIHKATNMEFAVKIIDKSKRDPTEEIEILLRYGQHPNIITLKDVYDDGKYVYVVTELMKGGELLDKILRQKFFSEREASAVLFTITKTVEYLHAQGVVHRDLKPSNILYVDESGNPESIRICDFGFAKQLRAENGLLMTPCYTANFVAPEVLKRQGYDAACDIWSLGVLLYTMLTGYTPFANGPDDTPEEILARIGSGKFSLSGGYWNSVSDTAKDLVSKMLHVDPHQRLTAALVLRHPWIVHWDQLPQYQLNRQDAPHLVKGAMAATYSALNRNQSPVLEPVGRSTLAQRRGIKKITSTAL

Row | Structure (SMILES) | IC50 [1] | IC50 [2]
1 | CC1CCNC(=O)c2cc3ccc(C(=O)Nc4cccnc4)cc3n21 (centres undefined) | 890 nM | 
2 | O=C(Nc1cccnc1)c1ccc2cc3n(c2c1)CC1(CC1)CNC3=O |  | 410 nM
3 | O=C(Nc1cccnc1)c1ccc2cc3n(c2c1)CC1(CCOCC1)CNC3=O |  | > 10000 nM
4 | CC1CCn2c(cc3ccc(C(=O)Nc4cccnc4)cc32)C(=O)N1 (centres undefined) |  | 2500 nM
5 | CC1CNC(=O)c2cc3ccc(C(=O)Nc4cccnc4)cc3n21 (centres undefined) | 1630 nM | 170 nM
6 | CC1(C)CNC(=O)c2cc3ccc(C(=O)Nc4cccnc4)cc3n21 | 1550 nM | 210 nM
7 | NCC1Cn2c(cc3ccc(C(=O)Nc4cccnc4)cc32)C(=O)N1 (centres undefined) |  | 970 nM
8 | NC(=O)c1ccc2cc3n(c2c1)CCCNC3=O |  | 9100 nM
9 | O=C(NC1CCCCC1)c1ccc2cc3n(c2c1)CCCNC3=O |  | > 10000 nM
10 | O=C(Nc1ccccc1)c1ccc2cc3n(c2c1)CCCNC3=O | 1930 nM | 
11 | O=C(Nc1ccc(Cl)cc1)c1ccc2cc3n(c2c1)CCCNC3=O |  | 180 nM
12 | NC(=O)c1ccccc1NC(=O)c1ccc2cc3n(c2c1)CCCNC3=O | 560 nM | 
13 | O=C(Nc1ccncc1)c1ccc2cc3n(c2c1)CCCNC3=O | 620 nM | 34 nM
14 | O=C(Nc1ccccn1)c1ccc2cc3n(c2c1)CCCNC3=O | 2630 nM | 
15 | O=C(Nc1ncccn1)c1ccc2cc3n(c2c1)CCCNC3=O |  | > 10000 nM
16 | O=C(NCc1cccnc1)c1ccc2cc3n(c2c1)CCCNC3=O | > 10000 nM | > 10000 nM
17 | O=C(Nc1ncc[nH]1)c1ccc2cc3n(c2c1)CCCNC3=O | 290 nM | 

Row | Structure (SMILES) | IC50 [1] | IC50 [2]
18 | O=C(Nc1cn[nH]c1)c1ccc2cc3n(c2c1)CCCNC3=O | > 10000 nM | 
19 | Cn1nccc1NC(=O)c1ccc2cc3n(c2c1)CCCNC3=O |  | > 1000 nM
20 | O=C(Nc1cnc2ccccc2c1)c1ccc2cc3n(c2c1)CCCNC3=O | 340 nM | 
21 | CC(C)n1ncc2cc(NC(=O)c3ccc4cc5n(c4c3)CCCNC5=O)cnc21 | 840 nM | 
22 | O=C(Nc1ccc2ccccc2n1)c1ccc2cc3n(c2c1)CCCNC3=O | 1130 nM | 68 nM
23 | O=C(Nc1nc2ccccc2s1)c1ccc2cc3n(c2c1)CCCNC3=O |  | > 10000 nM
24 | O=C(Nc1nc2ccccc2o1)c1ccc2cc3n(c2c1)CCCNC3=O | > 10000 nM | 
25 | O=C(Nc1nc2ccccc2[nH]1)c1ccc2cc3n(c2c1)CCCNC3=O | > 10000 nM | 4 nM
26 | O=C(Nc1cccnc1)c1ccc2cc3n(c2c1)CCCNC3=O | 1940 nM | 240 nM
27 | CC1Cn2c(cc3ccc(C(=O)Nc4cccnc4)cc32)C(=O)N1 (centres undefined) |  | 350 nM
28 | CC1CNC(=O)c2cc3ccc(C(=O)Nc4cccnc4)cc3n2C1 (centres undefined) | 4890 nM | 1200 nM
29 | NCC1CNC(=O)c2cc3ccc(C(=O)Nc4cccnc4)cc3n2C1 (centres undefined) |  | 1800 nM
30 | O=C(Nc1nccs1)c1ccc2cc3n(c2c1)CCCNC3=O |  | 2200 nM
31 | O=C(Nc1cccnc1)c1ccc2cc3n(c2c1)CCNC3=O | > 10000 nM | 730 nM
32 | C[C@@H]1CNC(=O)c2cc3ccc(C(=O)Nc4cccnc4)cc3n2[C@@H]1C (relative stereo) |  | 240 nM
33 | C[C@@H]1NC(=O)c2cc3ccc(C(=O)Nc4cccnc4)cc3n2[C@@H]1C (relative stereo) | 840 nM | 45 nM
34 | C[C@@H]1[C@@H](C)NC(=O)c2cc3ccc(C(=O)Nc4cccnc4)cc3n21 (relative stereo) |  | 871 nM
